Experimental findings from ChEMBL document CHEMBL4049392, “New azole derivatives showing antimicrobial effects and their mechanism of antifungal activity by molecular modeling studies” (Eur J Med Chem, 2017) are described below.

As usually defined, the MIC is the least concentration at which growth counts as inhibited.

For series [1], the system named is Escherichia coli. Kind of series: Antibacterial activity against Escherichia coli ATCC 25922 after 18 to 24 hrs by broth microdilution method. The series is classed as functional. The essentials:
(§1)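 CLSI broth microdilution in Mueller Hinton broth, with inoculum from 24 h Mueller Hinton agar subcultures, final about 5 10^5 cfu/mL. Compounds were dissolved in DMSO and tested as twofold dilutions in wells. Plates were incubated at 35 °C for 18–24 h. MIC was read as the lowest concentration completely inhibiting visible growth. Ciprofloxacin was the reference.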
For orientation: In broth dilution the organism is exposed to a series of concentrations in liquid medium.

Series [2] relates to Candida parapsilosis. The series can be described thus: Anti-fungal activity against Candida parapsilosis ATCC 90018 after 48 hrs by broth microdilution method. The series is classed as functional. To be noted: Lodderomyces parapsilosis, ATCC 90018, 48 h. The essentials: (§2)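 CLSI broth microdilution in RPMI 1640 (with glutamine, without bicarbonate) buffered to pH 7.0 with MOPS. Inoculum was prepared from 24 h Sabouraud dextrose agar subcultures, final 0.5 to 2.5 10^3 cfu/mL. Twofold dilutions were made from DMSO stocks. Incubated 35 °C for 48 h. MIC was the lowest concentration with no visible growth; for the fluconazole reference, MIC was taken at about 80% growth inhibition versus control.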

In series [3] the test system is Candida albicans. Kind of series: Anti-fungal activity against Candida albicans ATCC 90028 after 48 hrs by broth microdilution method. The series is classed as functional. To be noted: ATCC 90028, 48 h. In outline: as §2
The subject of series [4] is Nakaseomyces glabratus. The series can be described thus: Anti-fungal activity against drug-resistant Candida glabrata after 48 hrs by broth microdilution method. The series is classed as functional. In outline:
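Clinical resistant C. glabrata isolate, stored frozen in glycerol and subcultured twice on Sabouraud dextrose agar. CLSI broth microdilution in RPMI 1640 (glutamine, no bicarbonate) buffered to pH 7.0 with MOPS. Inoculum from 24 h subcultures, final 0.5 to 2.5 x10^3 cfu/mL. DMSO-dissolved compounds in twofold dilutions, 35 C for 48 h. MIC is the lowest concentration giving complete visual growth inhibition; fluconazole reference read at about 80% inhibition.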

Series [5] in a line: Cytotoxicity against human U937 cells assessed as cell viability at 10 to 100 ug/ml after 48 hrs by MTT assay relative to control. The series is classed as cell-based, U-937. The settings on record: read-out: Activity. In outline:
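U937 human monocytic cells, 4 10^3 per well in RPMI-1640 with 10% FBS, L-glutamine, penicillin and streptomycin, at 37 °C and 5% CO2. Compounds in DMSO were added at five final concentrations for 48 h, in triplicate. MTT was added for 4 h, formazan was dissolved overnight in SDS/23% DMF, and OD was read at 570 nm. Results are % reduction in viable cells versus control.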

For series [6], the system named is Pseudomonas aeruginosa. Kind of series: Antibacterial activity against Pseudomonas aeruginosa ATCC 27853 after 18 to 24 hrs by broth microdilution method. In kind it is functional. In outline: as §1
Series [7] relates to Pichia kudriavzevii. The series can be described thus: Anti-fungal activity against Candida krusei ATCC 6258 after 48 hrs by broth microdilution method. The series is classed as functional. To be noted: ATCC 6258, 48 h. In outline:
as §2

Series [8] has as its system Staphylococcus aureus. The series can be described thus: Antibacterial activity against Staphylococcus aureus ATCC 29213 after 18 to 24 hrs by broth microdilution method. In kind it is functional. In outline: as §1
In series [9] the test system is Enterococcus faecalis. Kind of series: Antibacterial activity against Enterococcus faecalis ATCC 29212 after 18 to 24 hrs by broth microdilution method. In kind it is functional. The essentials: as §1
In series [10] the test system is Candida albicans. The series can be described thus: Antibiofilm activity against Candida albicans SC5314 after 24 hrs by turbidity assay. In kind it is functional. In outline: (§3)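 Biofilms were grown on Calgary device pegs from a 10^6 cfu/mL inoculum for 24 h at 37 °C. Pegs were rinsed in saline, then challenged with twofold dilutions for 24 h at 35 °C. Biofilm was recovered by 5 min sonication into RPMI 1640 with 2% glucose and incubated overnight. OD was read at 550 nm plus visual turbidity. MBEC was the lowest concentration preventing regrowth. MBIC was the minimum concentration preventing initial biofilm formation, judged by visual turbidity.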

Series [11] concerns Candida albicans. The series can be described thus: Antibiofilm activity against Candida albicans SC5314 after 24 hrs by spectrophotometric method. In kind it is functional. In outline:
as §3

`Cl.O=C(Cc1ccccc1)OC(Cn1ccnc1)c1ccc(Cl)cc1` (centres undefined): the MIC came out at 256 µg/mL in series [1]; 2 µg/mL in [2]; 0.5 µg/mL in [3]; 4 µg/mL in series [4]; 256 µg/mL in [6]; 4 µg/mL in series [7]. Further, the MIC in series [8] was 16 µg/mL; in series [9] it was 256 µg/mL. In addition, the viability at 48 h in [5] is 70 to 80%.

As for `Cl.O=C(OC(Cn1ccnc1)c1ccc(Cl)cc1)c1ccc(-c2ccccc2)cc1` (centres undefined), the MIC in series [1] was 512 µg/mL; in series [2] it was 0.25 µg/mL; in series [3], 0.25 µg/mL; in series [4] it was 4 µg/mL; in series [6], 256 µg/mL; in series [7], 4 µg/mL. Moreover, the MIC in series [8] is 512 µg/mL; in [9] it was 256 µg/mL. In [5], the viability at 48 h was 70 to 80%. The same compound gave an MBIC in series [10] of 4 µg/mL. The compound further showed an MBEC in [11] of 512 µg/mL.

As to `CCCCC(=O)OC(Cn1ccnc1)c1ccc(Cl)cc1.Cl` (centres undefined), the MIC in [1] turned out to be 512 µg/mL; in [2], 0.5 µg/mL; in series [3], 0.5 µg/mL; in series [4], 0.25 µg/mL; in series [6], 256 µg/mL; in [7], 8 µg/mL. Moreover, the MIC in series [8] was 32 µg/mL; in [9], 128 µg/mL. In [5], the viability at 48 h fell in the range of 70 to 80%. In series [10], the MBIC came to 8 µg/mL. Also, the MBEC in [11] came out at 1024 µg/mL.

For `Cl.O=C(OC(Cn1ccnc1)c1ccccc1)c1ccc(-c2ccccc2)cc1` (centres undefined), the MIC in series [1] stood at 512 µg/mL; in series [2], 0.125 µg/mL; in series [3], 0.125 µg/mL; in series [4], 2 µg/mL; in series [6], 256 µg/mL; in series [7] it was 8 µg/mL. The MIC came to 512 µg/mL in series [8] and 128 µg/mL in series [9]. For the same compound, the viability at 48 h in series [5] was 70 to 80%. For the same compound, the MBIC in series [10] stood at 8 µg/mL. Besides, the MBEC in series [11] came out at 1024 µg/mL.

`Cl.O=C(CCC(=O)c1ccccc1)OC(Cn1ccnc1)c1ccc(Cl)cc1` (centres undefined): the minimum inhibitory concentration (MIC) turned out to be 256 µg/mL in series [1]; 4 µg/mL in series [2]; 4 µg/mL in [3]; 32 µg/mL in series [4]; 256 µg/mL in [6]; 16 µg/mL in [7]. The MIC was 8 µg/mL in series [8] and 256 µg/mL in series [9]. The viability at 48 h in series [5] was in the range of 70 to 80%.

For the compound `CCC(=O)OC(Cn1ccnc1)c1ccc(Cl)cc1.Cl` (centres undefined), the MIC in [1] worked out at 512 µg/mL; in series [2], 4 µg/mL; in series [3] it was 4 µg/mL; in [4] it was 32 µg/mL; in [6], 256 µg/mL; in [7] it was 32 µg/mL. For the same compound, the MIC in series [8] and in [9] was 256 µg/mL in each case. In series [5], the viability at 48 h lay in the range of 70 to 80%.

Turning to `Cl.O=C(/C=C/c1ccccc1)OC(Cn1ccnc1)c1ccccc1` (centres undefined), the MIC worked out at 512 µg/mL in series [1]; 1 µg/mL in series [2]; 1 µg/mL in series [3]; 8 µg/mL in series [4]; 256 µg/mL in series [6]; 16 µg/mL in [7]. Besides, the MIC worked out at 8 µg/mL in series [8] and 64 µg/mL in series [9]. In [5], the viability at 48 h was 70 to 80%. The compound further had an MBIC in series [10] of 8 µg/mL. This compound displayed an MBEC in [11] of 1024 µg/mL.

`Cl.O=C(CCCc1ccccc1)OC(Cn1ccnc1)c1ccc(Cl)cc1` (centres undefined): the MIC is 512 µg/mL in series [1]; 2 µg/mL in series [2]; 2 µg/mL in series [3]; 8 µg/mL in series [4]; 512 µg/mL in series [6]; 8 µg/mL in series [7]. Besides, the MIC in [8] and in series [9] was 128 µg/mL throughout. Besides, the viability at 48 h in series [5] is 70 to 80%.

Consider `CC(C)CC(=O)OC(Cn1ccnc1)c1ccc(Cl)cc1.Cl` (centres undefined), for which the MIC stood at 512 µg/mL in series [1]; 0.25 µg/mL in series [2]; 0.25 µg/mL in series [3]; 1 µg/mL in series [4]; 256 µg/mL in series [6]; 4 µg/mL in [7]. Also, the MIC is 32 µg/mL in series [8] and 128 µg/mL in [9]. For the same compound, the viability at 48 h in [5] fell in the range of 70 to 80%. For the same compound, the MBIC in series [10] stood at 8 µg/mL. Further, in [11], the MBEC was 1024 µg/mL.

In the case of `C/C=C/C=C/C(=O)OC(Cn1ccnc1)c1ccc(Cl)cc1.Cl` (centres undefined), the MIC in series [1] was 512 µg/mL; in [2], 1 µg/mL; in series [3], 0.5 µg/mL; in series [4] it was 4 µg/mL; in [6], 256 µg/mL; in [7], 8 µg/mL. Besides, the MIC in series [8] amounted to 16 µg/mL; in series [9], 128 µg/mL. Moreover, the viability at 48 h in [5] was in the range of 70 to 80%. In series [10], the MBIC was 8 µg/mL. Also, the MBEC in [11] was found to be 1024 µg/mL.

Turning to `CCCC(=O)OC(Cn1ccnc1)c1ccc(Cl)cc1.Cl` (centres undefined), the minimal inhibitory concentration (MIC) in [1] was 512 µg/mL; in series [2], 1 µg/mL; in series [3] it was 0.5 µg/mL; in series [4] it was 16 µg/mL; in [6], 256 µg/mL; in [7] it was 4 µg/mL. For the same compound, the MIC is 64 µg/mL in series [8] and 256 µg/mL in series [9]. Moreover, the viability at 48 h in series [5] is 70 to 80%. The MBIC in series [10] is greater than 32 µg/mL. Moreover, the MBEC in series [11] was 1024 µg/mL.

Consider `Cl.O=C(OC(Cn1ccnc1)c1ccc(Cl)cc1)C1CCCCC1` (centres undefined), for which the MIC amounted to 256 µg/mL in [1]; 1 µg/mL in series [2]; 1 µg/mL in [3]; 0.5 µg/mL in series [4]; 1020 µg/mL in [6]; 8 µg/mL in series [7]. Besides, the MIC in [8] turned out to be 256 µg/mL; in series [9], 512 µg/mL. In addition, in series [5], the viability at 48 h is 70 to 80%. In addition, in series [10], the MBIC turned out to be 8 µg/mL. Besides, the MBEC in series [11] worked out at 512 µg/mL.
